Source: ChEMBL document CHEMBL4837219, “Chemical modification of NSC12 leads to a specific FGF-trap with antitumor activity in multiple myeloma” (Eur J Med Chem, 2021)
The source made the active and inactive calls. The rule behind the calls is not given here.

Experiments:
KMS-11 [1] = experiment: Trapping activity at FGF in human KMS-11 cells assessed as inhibition of FGFR3 phosphorylation at 6 uM measured after 6 hrs by western blot analysis; format: cell-based
Outline: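 KMS-11 cells treated for 6 h with compound at 6.0 µM, then lysed in NP-40 buffer containing orthovanadate and protease inhibitors. Phospho-FGFR3 detected by western blot with anti-phospho-Y724 antibody, using β-actin or α-tubulin as loading control. Result expressed as % inhibition of FGFR3 phosphorylation by densitometry.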

KMS-11 [2] = experiment: Antiproliferative activity against human KMS-11 cells assessed as reduction in cell viability incubated for 48 hrs by propidium iodide staining-based flow cytometric analysis; format: functional; conditions: KMS-11, 48 h
Outline: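 KMS-11 cells (maintained in RPMI1640 with 10% heat-inactivated FBS and 2.0 mM glutamine) exposed to increasing concentrations of compound for 48 h. Viable PI-negative cells counted by flow cytometry using the analyzer's absolute counting function. IC50 is the concentration giving 50% inhibition of proliferation, taken as the mean of at least 2 experiments run in triplicate.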

[3] = target: T1, Estrogen receptor (Homo sapiens) (UniProt P03372); experiment: Displacement of [3H]estradiol from human full length recombinant ERalpha expressed in baculovirus-infected Sf9 cells at 5 uM incubated for 120 mins by radiometric scintillation counting analysis
T1 sequence (whole entry): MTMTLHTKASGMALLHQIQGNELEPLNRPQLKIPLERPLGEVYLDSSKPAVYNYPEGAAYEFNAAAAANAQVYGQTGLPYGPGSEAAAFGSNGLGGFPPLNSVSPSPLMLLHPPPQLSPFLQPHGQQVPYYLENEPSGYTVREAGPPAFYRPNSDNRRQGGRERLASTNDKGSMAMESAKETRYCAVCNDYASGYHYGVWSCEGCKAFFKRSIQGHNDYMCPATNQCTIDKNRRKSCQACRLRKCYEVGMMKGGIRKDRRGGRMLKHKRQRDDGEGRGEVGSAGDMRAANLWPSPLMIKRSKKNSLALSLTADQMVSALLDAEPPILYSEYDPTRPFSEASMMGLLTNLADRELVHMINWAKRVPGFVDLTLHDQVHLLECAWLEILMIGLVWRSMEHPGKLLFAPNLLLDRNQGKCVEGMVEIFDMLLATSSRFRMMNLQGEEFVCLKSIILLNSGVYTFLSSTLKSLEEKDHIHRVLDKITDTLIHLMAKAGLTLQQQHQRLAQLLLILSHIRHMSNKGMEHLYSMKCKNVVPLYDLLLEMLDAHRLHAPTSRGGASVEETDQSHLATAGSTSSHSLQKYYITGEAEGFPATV
Outline: (§1)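 Radioligand competition binding to human ERα or ERβ, run as an outsourced panel assay. Readout is % inhibition of specific [3H]estradiol binding at 5.0 and 50 µM compound. Run in duplicate, and the mean of the duplicates is reported.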

[4] = target: T1, Estrogen receptor (Homo sapiens); experiment: Displacement of [3H]estradiol from human full length recombinant ERalpha expressed in baculovirus-infected Sf9 cells at 50 uM incubated for 120 mins by radiometric scintillation counting analysis; outline: as §1
[5] = target: Estrogen receptor beta (Homo sapiens) (UniProt Q92731); experiment: Displacement of [3H]estradiol from human full length recombinant ERbeta expressed in baculovirus-infected Sf9 cells at 5 uM incubated for 120 mins by radiometric scintillation counting analysis; outline: as §1
Sequence of Estrogen receptor beta (Homo sapiens) (Q92731 whole entry): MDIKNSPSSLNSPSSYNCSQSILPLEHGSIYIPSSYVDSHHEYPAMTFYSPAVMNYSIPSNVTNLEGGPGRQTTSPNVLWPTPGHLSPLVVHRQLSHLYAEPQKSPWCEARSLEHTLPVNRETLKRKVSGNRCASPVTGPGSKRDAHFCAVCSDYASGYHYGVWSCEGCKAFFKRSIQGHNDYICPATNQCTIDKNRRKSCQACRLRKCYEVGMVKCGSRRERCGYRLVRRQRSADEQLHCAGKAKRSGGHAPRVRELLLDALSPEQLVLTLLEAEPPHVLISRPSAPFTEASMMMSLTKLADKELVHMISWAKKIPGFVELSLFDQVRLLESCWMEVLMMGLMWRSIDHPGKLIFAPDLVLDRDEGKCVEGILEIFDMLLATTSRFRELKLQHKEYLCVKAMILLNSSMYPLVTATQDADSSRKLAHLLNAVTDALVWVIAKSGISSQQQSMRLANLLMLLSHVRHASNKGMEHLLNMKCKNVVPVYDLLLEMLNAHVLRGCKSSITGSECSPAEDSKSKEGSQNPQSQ

[6] = target: Estrogen receptor beta (Homo sapiens) (UniProt Q92731); experiment: Displacement of [3H]estradiol from human full length recombinant ERbeta expressed in baculovirus-infected Sf9 cells at 50 uM incubated for 120 mins by radiometric scintillation counting analysis; outline: as §1
KMS-11 [7] = experiment: Antitumor activity against human KMS-11 cells xenografted in NOD-SCID mouse assessed as tumor growth inhibition at 7.5 mg/kg, ip administered every other day measured at day 17 post-tumor implantation by caliper analysis; format: functional, organism-based
Outline: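 Female NOD/SCID mice, six to eight weeks old, injected s.c. with 5 × 10^6 KMS-11 cells in PBS. Once tumors were palpable (10 days), mice were randomized and given 7.5 mg/kg i.p. every other day, with DMSO as vehicle control; n = 5 per group. Tumor volume from caliper measurements, V = (D × d²)/2. Tumors excised and weighed at day 17.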

[8] = Total plasma concentration in NOD-SCID mouse at 7.5 mg/kg, ip measured after 90 mins by HPLC/MS/MS analysis; format: ADME, organism-based
Outline: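 A single 7.5 mg/kg i.p. dose given to eight-week-old NOD/SCID mice (n = 4). Blood collected at 90 min. Plasma treated with acetonitrile containing internal standard (1:2) to precipitate protein, centrifuged, and the supernatant analyzed by C18 gradient HPLC-MS/MS in ESI-negative MRM mode. Calibration in spiked blank plasma, linear over 1–1000 nM, LOQ 1 nM. Values are mean ± SEM.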

[9] = target: Fibroblast growth factor 2 (Homo sapiens, UniProt P09038); experiment: Binding affinity to FGF2 (unknown origin) by sensor chip immobilization based surface plasmon resonance analysis
Sequence of Fibroblast growth factor 2 (P09038 143-288 limits assumed): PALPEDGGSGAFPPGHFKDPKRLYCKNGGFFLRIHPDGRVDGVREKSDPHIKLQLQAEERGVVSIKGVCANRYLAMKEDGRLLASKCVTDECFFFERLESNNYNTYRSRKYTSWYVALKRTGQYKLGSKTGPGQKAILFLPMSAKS

OPM-2 [10] = experiment: Trapping activity at FGF in human OPM-2 cells assessed as inhibition of FGFR3 phosphorylation at 6 uM measured after 6 hrs by westernblot analysis; format: cell-based
Outline: (§2)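 Cells cultured in RPMI1640 with 10% FBS and 2.0 mM glutamine, then treated 6 h with 6 µM compound. Washed in cold PBS and lysed in NP-40 buffer (20 mM Tris-HCl pH 8, 1 mM orthovanadate, protease inhibitors). Bradford used to normalize protein. Blots probed for phospho-FGFR3 (Y724), with β-actin or α-tubulin as loading control; percent inhibition read by densitometry.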

RPMI-8226 [11] = experiment: Trapping activity at FGF in human RPMI-8226 cells assessed as inhibition of FGFR3 phosphorylation at 6 uM measured after 6 hrs by westernblot analysis; format: cell-based; outline: as §2
U-266 [12] = experiment: Trapping activity at FGF in human U-266 cells assessed as inhibition of FGFR3 phosphorylation at 6 uM measured after 6 hrs by westernblot analysis; format: cell-based; outline: as §2
OPM-2 [13] = experiment: Antiproliferative activity against human OPM-2 cells assessed as reduction in cell viability incubated for 48 hrs by propidium iodide staining-based flow cytometric analysis; format: functional; conditions: OPM-2, 48 h
Outline: (§3)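 Myeloma cells kept at low passage in RPMI1640 with 10% heat-inactivated FBS and 2.0 mM glutamine, Mycoplasma-tested, authenticated. Exposed to increasing concentrations of test compound for 48 h. Viable cells counted as propidium iodide-negative by flow cytometry with absolute counts. IC50 = concentration halving proliferation; mean of at least 2 experiments in triplicate.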

RPMI-8226 [14] = experiment: Antiproliferative activity against human RPMI-8226 cells assessed as reduction in cell viability incubated for 48 hrs by propidium iodide staining-based flow cytometric analysis; format: functional; conditions: RPMI-8226, 48 h; outline: as §3
U-266 [15] = experiment: Antiproliferative activity against human U-266 cells assessed as reduction in cell viability incubated for 48 hrs by propidium iodide staining-based flow cytometric analysis; format: functional; conditions: U-266, 48 h; outline: as §3

Row | Structure (SMILES) | inhibition (KMS-11 [1]) | other results
1 | C[C@]12CC[C@H]3[C@@H](CC=C4C[C@@H](O)CC[C@@]43C)[C@@H]1CC[C@@H]2[C@H](O)CCO | inactive | 
2 | C[C@]12CC[C@H]3[C@@H](CC=C4C[C@@H](O)CC[C@@]43C)[C@@H]1CC[C@@H]2C(O)CC(O)c1ccccn1 (stereo in doubt; 14b) | 34% | 
3 | C[C@]12CC[C@H]3[C@@H](CC=C4C[C@@H](OCCO)CC[C@@]43C)[C@@H]1CC[C@@H]2[C@H](O)CC(O)(C(F)(F)F)C(F)(F)F | 85% | IC50 (KMS-11 [2]): 7.7 µM
4 | C[C@]12CC[C@H]3[C@@H](CC=C4CC(=O)CC[C@@]43C)[C@@H]1CC[C@@H]2[C@H](O)CC(O)(C(F)(F)F)C(F)(F)F | 69% | 
5 | C[C@]12CC[C@H]3[C@@H](CC=C4C[C@@H](O)CC[C@@]43C)[C@@H]1CC[C@@H]2C(O)CC(O)c1ccccc1 (stereo in doubt; 11a) | 49% | 
6 | C[C@]12CC[C@H]3[C@@H](CC=C4C[C@@H](O)CC[C@@]43C)[C@@H]1CC[C@@H]2[C@@H](O)CCO | 57% | 
7 | C[C@]12CC[C@H]3[C@@H](CC=C4C[C@@H](O)CC[C@@]43C)[C@@H]1CC[C@@H]2[C@@H](O)CC(O)(C(F)(F)F)C(F)(F)F | 81% | IC50 (KMS-11 [2]): 3.4 µM; inhibition [3]: 60.8%; inhibition [4]: 83.3%; inhibition [5]: 74.9%; inhibition [6]: 91.9%; Activity (KMS-11 [7]): Active; concentration at 1.5 h [8]: 360 nM
8 | C[C@]12CC[C@H]3[C@@H](CC=C4C[C@@H](OCCO)CC[C@@]43C)[C@@H]1CC[C@@H]2[C@@H](O)CC(O)(C(F)(F)F)C(F)(F)F | 71% | 
9 | C[C@]12CC[C@H]3[C@@H](CC=C4C[C@@H](O)CC[C@@]43C)[C@@H]1CC[C@@H]2[C@@H](O)CC(N)=O | 17% | 
10 | CC(C)(O)C[C@H](O)[C@H]1CC[C@H]2[C@@H]3CC=C4C[C@@H](O)CC[C@]4(C)[C@H]3CC[C@]12C | 46% | 
11 | C[C@]12CC[C@H]3[C@@H](CC=C4CC(=O)CC[C@@]43C)[C@@H]1CC[C@@H]2[C@@H](O)CC(O)(C(F)(F)F)C(F)(F)F | 91% | IC50 (KMS-11 [2]): 3.4 µM
12 | CC(C)(O)C[C@@H](O)[C@H]1CC[C@H]2[C@@H]3CC=C4C[C@@H](O)CC[C@]4(C)[C@H]3CC[C@]12C | 32% | 
13 | C[C@]12CC[C@H]3[C@@H](CC=C4C[C@@H](O[C@@H]5O[C@H](CO)[C@@H](O)[C@H](O)[C@H]5O)CC[C@@]43C)[C@@H]1CC[C@@H]2[C@H](O)CC(O)(C(F)(F)F)C(F)(F)F | inactive | 
14 | C[C@]12CCC(=O)C[C@@H]1CC[C@@H]1[C@@H]2CC[C@]2(C)[C@@H]([C@@H](O)CC(O)(C(F)(F)F)C(F)(F)F)CC[C@@H]12 | 82% | 
15 | C[C@]12CC[C@H]3[C@@H](CC=C4C[C@@H](O)CC[C@@]43C)[C@@H]1CC[C@@H]2[C@@H](O)CC(=O)O | 41% | 
16 | C[C@]12CC[C@H](O)C[C@@H]1CC[C@@H]1[C@@H]2CC[C@]2(C)[C@@H]([C@@H](O)CC(O)(C(F)(F)F)C(F)(F)F)CC[C@@H]12 | 89% | IC50 (KMS-11 [2]): 2.9 µM
17 | C[C@]12CC[C@H]3[C@@H](CC=C4C/C(=N\O)CC[C@@]43C)[C@@H]1CC[C@@H]2[C@H](O)CC(O)(C(F)(F)F)C(F)(F)F | 80% | 
18 | C[C@]12CC[C@H]3[C@@H](CC=C4C[C@@H](O)CC[C@@]43C)[C@@H]1CC[C@@H]2[C@H](O)CC(=O)O | 80% | 
19 | C[C@]12CC[C@H](O)C[C@@H]1CC[C@@H]1[C@@H]2CC[C@]2(C)[C@@H]([C@H](O)CC(O)(C(F)(F)F)C(F)(F)F)CC[C@@H]12 | inactive | 
20 | C[C@]12CC[C@H]3[C@@H](CC=C4C[C@@H](O)CC[C@@]43C)[C@@H]1CC[C@@H]2C(O)CC(O)c1ccccn1 (stereo in doubt; 14a) | 26% | 
21 | C[C@]12CC[C@H]3[C@@H](CC=C4CC(=NO)CC[C@@]43C)[C@@H]1CC[C@@H]2[C@@H](O)CC(O)(C(F)(F)F)C(F)(F)F | 51% | 
22 | C[C@]12CC[C@H]3[C@@H](CC=C4C/C(=N/O)CC[C@@]43C)[C@@H]1CC[C@@H]2[C@H](O)CC(O)(C(F)(F)F)C(F)(F)F | 58% | 
23 | C[C@]12CC[C@H]3[C@@H](CC=C4C[C@@H](OC(=O)CN)CC[C@@]43C)[C@@H]1CC[C@@H]2[C@@H](O)CC(O)(C(F)(F)F)C(F)(F)F | 93% | IC50 (KMS-11 [2]): 5.6 µM
24 | C[C@]12CC[C@H]3[C@@H](CC=C4C[C@@H](O[C@@H]5O[C@H](CO)[C@@H](O)[C@H](O)[C@H]5O)CC[C@@]43C)[C@@H]1CC[C@@H]2[C@@H](O)CC(O)(C(F)(F)F)C(F)(F)F | 100% | IC50 (KMS-11 [2]): 4 µM
25 | C[C@]12CC[C@H]3[C@@H](CC=C4C[C@@H](O)CC[C@@]43C)[C@@H]1CC[C@@H]2C(O)CC(O)c1ccccc1 (stereo in doubt; 11b) | 68% | 
26 | C[C@]12CC[C@H]3[C@@H](CC=C4C[C@@H](O)CC[C@@]43C)[C@@H]1CC[C@@H]2[C@H](O)CC(N)=O | 44% | 
27 | C[C@]12CC[C@H]3[C@@H](CC=C4C[C@@H](O)CC[C@@]43C)[C@@H]1CC[C@@H]2[C@H](O)CC(O)(C(F)(F)F)C(F)(F)F | inactive | concentration at 1.5 h [8]: 93.1 nM
28 | C[C@]12CCC(=O)C[C@@H]1CC[C@@H]1[C@@H]2CC[C@]2(C)[C@@H]([C@H](O)CC(O)(C(F)(F)F)C(F)(F)F)CC[C@@H]12 | 99% | IC50 (KMS-11 [2]): 2.4 µM; Kd [9]: 30.5 µM; Activity (OPM-2 [10]): Active; Activity (RPMI-8226 [11]): Active; Activity (U-266 [12]): Active; inhibition [3]: 0%; inhibition [4]: 0%; inhibition [5]: 4.3%; inhibition [6]: 17.6%; Activity (KMS-11 [7]): Active; concentration at 1.5 h [8]: 525 nM; IC50 (OPM-2 [13]): 6.6 µM; IC50 (RPMI-8226 [14]): 6.6 µM; IC50 (U-266 [15]): 5.4 µM
29 | C[C@]12CC[C@H]3[C@@H](CC=C4C[C@@H](O)CC[C@@]43C)[C@@H]1CC[C@@H]2C(O)CC(O)c1ccccc1 (stereo in doubt; 11c) | 28% | 
